Experiments:
Assay type in all cases: functional
[1] = system: Meyerozyma guilliermondii; test: Antibiofilm activity against Candida guilliermondii a410 after 48 hrs by XTT reduction assay relative to control; parameters: scale not given: the % may be the effect or the level left
Procedure, shortened: (§1)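 Biofilms grown on autoclaved PVC disks: 1·10^6 cfu ml-1 cells, adhesion 1.5 h at 37 °C shaking 100 rpm, PBS wash, then 48 h at 37 °C in RPMI 1640 (MOPS, pH 7). Metabolic activity read by XTT–menadione reduction, 2 h at 37 °C, supernatant formazan at 490 nm, relative to drug-free control; triplicate on different days.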

Candida albicans [2] = test: Antibiofilm activity against Candida albicans ATCC 10231 after 48 hrs by XTT reduction assay relative to control; parameters: scale not given: the % may be the effect or the level left; procedure, shortened: as §1
Candida albicans [3] = test: Antibiofilm activity against Candida albicans 17a18 after 48 hrs by XTT reduction assay relative to control; parameters: scale not given: the % may be the effect or the level left; procedure, shortened: as §1
Nakaseomyces glabratus [4] = test: Antibiofilm activity against Candida glabrata ATCC 15126 after 48 hrs by XTT reduction assay relative to control; parameters: scale not given: the % may be the effect or the level left; procedure, shortened: as §1
Nakaseomyces glabratus [5] = test: Antibiofilm activity against Candida glabrata 18a10 after 48 hrs by XTT reduction assay relative to control; parameters: scale not given: the % may be the effect or the level left; procedure, shortened: as §1
Candida albicans [6] = test: Antibiofilm activity against Candida albicans ATCC 10231 by two dimensional checkerboard dilution method in presence of aspirin
Procedure, shortened: (§2)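 Preformed 48 h disk biofilms (RPMI 1640, MOPS pH 7, 37 °C), PBS-washed, exposed 24 h at 37 °C on rocker to two-dimensional checkerboard of anidulafungin plus NSAID in RPMI; NSAID final 0.1 µM to 100 mM. XTT reduction at 490 nm; SMIC = combination giving 50% metabolic reduction versus drug-free control; FIC index calculated; triplicate on different days.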

Candida albicans [7] = test: Antibiofilm activity against Candida albicans ATCC 90028 by two dimensional checkerboard dilution method in presence of aspirin; procedure, shortened: as §2
Candida albicans [8] = test: Antibiofilm activity against Candida albicans 17a18 by two dimensional checkerboard dilution method in presence of aspirin; procedure, shortened: as §2
Nakaseomyces glabratus [9] = test: Antibiofilm activity against Candida glabrata ATCC 15126 by two dimensional checkerboard dilution method in presence of aspirin; procedure, shortened: as §2
[10] = system: Meyerozyma guilliermondii; test: Antibiofilm activity against Candida guilliermondii ATCC 6260 by two dimensional checkerboard dilution method in presence of aspirin; procedure, shortened: as §2
[11] = system: Meyerozyma guilliermondii; test: Antibiofilm activity against Candida guilliermondii a83 by two dimensional checkerboard dilution method in presence of aspirin
Procedure, shortened: (§3)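 Biofilms were grown on PVC disks from 2 ml of a 1·10^6 cfu/ml cell suspension. Adhesion ran 1.5 h at 37 °C with shaking at 100 rpm. Disks were PBS-washed, then matured 48 h at 37 °C in RPMI 1640 (MOPS, pH 7). Biofilms were washed again and given 24 h at 37 °C of anidulafungin/NSAID checkerboard combinations (NSAID final 0.1 µM–100 mM). Read-out was XTT-menadione (2 h, 37 °C, 490 nm). SMIC was defined as 50% reduction versus drug-free control, from which FICI was calculated. Triplicates were run on different days.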

Candida albicans [12] = test: Antibiofilm activity against Candida albicans ATCC 90028 assessed as fractional inhibitory concentration by two dimensional checkerboard dilution method in presence of aspirin; procedure, shortened: as §2
[13] = system: Meyerozyma guilliermondii; test: Antibiofilm activity against Candida guilliermondii ATCC 6260 assessed as fractional inhibitory concentration by two dimensional checkerboard dilution method in presence of aspirin; procedure, shortened: as §2
[14] = system: Meyerozyma guilliermondii; test: Antibiofilm activity against Candida guilliermondii a410 assessed as fractional inhibitory concentration by two dimensional checkerboard dilution method in presence of aspirin; procedure, shortened: as §3
Candida albicans [15] = test: Antibiofilm activity against Candida albicans ATCC 10231 by two dimensional checkerboard dilution method in presence of diclofenac; procedure, shortened: as §2
Candida albicans [16] = test: Antibiofilm activity against Candida albicans ATCC 10231 assessed as fractional inhibitory concentration by two dimensional checkerboard dilution method in presence of diclofenac; procedure, shortened: as §2
Candida albicans [17] = test: Antibiofilm activity against Candida albicans ATCC 90028 by two dimensional checkerboard dilution method in presence of diclofenac; procedure, shortened: as §2
Candida albicans [18] = test: Antibiofilm activity against Candida albicans ATCC 90028 assessed as fractional inhibitory concentration by two dimensional checkerboard dilution method in presence of diclofenac; procedure, shortened: as §2
Nakaseomyces glabratus [19] = test: Antibiofilm activity against Candida glabrata ATCC 15126 by two dimensional checkerboard dilution method in presence of diclofenac; procedure, shortened: as §2
Nakaseomyces glabratus [20] = test: Antibiofilm activity against Candida glabrata 18a10 by two dimensional checkerboard dilution method in presence of diclofenac; procedure, shortened: as §2
[21] = system: Meyerozyma guilliermondii; test: Antibiofilm activity against Candida guilliermondii a410 by two dimensional checkerboard dilution method in presence of diclofenac; procedure, shortened: as §3
Candida albicans [22] = test: Antibiofilm activity against Candida albicans ATCC 10231 by two dimensional checkerboard dilution method in presence of ibuprofen; procedure, shortened: as §2
Candida albicans [23] = test: Antibiofilm activity against Candida albicans ATCC 90028 by two dimensional checkerboard dilution method in presence of ibuprofen; procedure, shortened: as §2
Candida albicans [24] = test: Antibiofilm activity against Candida albicans ATCC 90028 assessed as fractional inhibitory concentration by two dimensional checkerboard dilution method in presence of ibuprofen; procedure, shortened: as §2
Candida albicans [25] = test: Antibiofilm activity against Candida albicans ATCC 24433 by two dimensional checkerboard dilution method in presence of ibuprofen; procedure, shortened: as §2
Candida albicans [26] = test: Antibiofilm activity against Candida albicans 17a18 by two dimensional checkerboard dilution method in presence of ibuprofen; procedure, shortened: as §2
Candida albicans [27] = test: Antibiofilm activity against Candida albicans 17a18 assessed as fractional inhibitory concentration by two dimensional checkerboard dilution method in presence of ibuprofen; procedure, shortened: as §2
Nakaseomyces glabratus [28] = test: Antibiofilm activity against Candida glabrata ATCC 15126 assessed as fractional inhibitory concentration by two dimensional checkerboard dilution method in presence of ibuprofen; procedure, shortened: as §2
Nakaseomyces glabratus [29] = test: Antibiofilm activity against Candida glabrata 18a10 by two dimensional checkerboard dilution method in presence of ibuprofen; procedure, shortened: as §2
Nakaseomyces glabratus [30] = test: Antibiofilm activity against Candida glabrata 18a10 assessed as fractional inhibitory concentration by two dimensional checkerboard dilution method in presence of ibuprofen; procedure, shortened: as §2
[31] = system: Meyerozyma guilliermondii; test: Antibiofilm activity against Candida guilliermondii ATCC 6260 assessed as fractional inhibitory concentration by two dimensional checkerboard dilution method in presence of ibuprofen; procedure, shortened: as §2
[32] = system: Meyerozyma guilliermondii; test: Antibiofilm activity against Candida guilliermondii a83 by two dimensional checkerboard dilution method in presence of ibuprofen; procedure, shortened: as §3
[33] = system: Meyerozyma guilliermondii; test: Antibiofilm activity against Candida guilliermondii a410 by two dimensional checkerboard dilution method in presence of ibuprofen; procedure, shortened: as §3
[34] = system: Meyerozyma guilliermondii; test: Antibiofilm activity against Candida guilliermondii ATCC 6260 at 1 mM after 24 hrs by XTT reduction assay relative to control; parameters: scale not given: the % may be the effect or the level left
Procedure, shortened: (§4)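 Biofilms grown on sterilized PVC disks: 1·10^6 cfu/ml Candida cells adhered for 1.5 h at 37 °C with shaking, washed with PBS, then matured 48 h at 37 °C in RPMI 1640 (MOPS, pH 7). Preformed biofilms were washed and exposed to drug, alone or in two-dimensional checkerboard combination, in RPMI 1640 for 24 h at 37 °C on a rocker.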

[35] = system: Meyerozyma guilliermondii; test: Antibiofilm activity against Candida guilliermondii a410 at 1 mM after 24 hrs by XTT reduction assay relative to control; parameters: scale not given: the % may be the effect or the level left; procedure, shortened: as §4
[36] = system: Meyerozyma guilliermondii; test: Antibiofilm activity against Candida guilliermondii a410 at 0.1 uM to 100 mM after 48 hrs by XTT reduction assay relative to control; parameters: scale not given: the % may be the effect or the level left; procedure, shortened: as §4
[37] = system: Meyerozyma guilliermondii; test: Antibiofilm activity against Candida guilliermondii ATCC 6260 at 0.2 mM after 24 hrs by XTT reduction assay relative to control; parameters: scale not given: the % may be the effect or the level left; procedure, shortened: as §4

SMILES: CCCCCOc1ccc(-c2ccc(-c3ccc(C(=O)N[C@@H]4C[C@@H](O)[C@@H](O)NC(=O)[C@@H]5[C@@H](O)[C@@H](C)CN5C(=O)[C@H]([C@@H](C)O)NC(=O)[C@H]([C@H](O)[C@@H](O)c5ccc(O)cc5)NC(=O)[C@@H]5C[C@@H](O)CN5C(=O)[C@H]([C@H](C)O)NC4=O)cc3)cc2)cc1
- Activity [1]: 45.62%
- Activity (Candida albicans [2]): 33.98%
- Activity (Candida albicans [3]): 29.31%
- Activity (Nakaseomyces glabratus [4]): 27.41%
- Activity (Nakaseomyces glabratus [5]): 37.42%
- MIC (Candida albicans [6]): 0.1 µg/mL
- MIC (Candida albicans [7]): 0.1 µg/mL
- MIC (Candida albicans [8]): 0.1 µg/mL
- MIC (Nakaseomyces glabratus [9]): 0.1 µg/mL
- MIC [10]: 0.1 µg/mL
- MIC [11]: 0.1 µg/mL
- Ratio (Candida albicans [12]): 0.05
- Ratio [13]: 0.05
- Ratio [14]: 0.05
- MIC (Candida albicans [15]): 0.1 µg/mL
- Ratio (Candida albicans [16]): 0.05
- MIC (Candida albicans [17]): 0.1 µg/mL
- Ratio (Candida albicans [18]): 0.05
- MIC (Nakaseomyces glabratus [19]): 0.2 µg/mL
- MIC (Nakaseomyces glabratus [20]): 0.2 µg/mL
- MIC [21]: 0.1 µg/mL
- MIC (Candida albicans [22]): 0.4 µg/mL
- MIC (Candida albicans [23]): 0.4 µg/mL
- Ratio (Candida albicans [24]): 0.2
- MIC (Candida albicans [25]): 0.4 µg/mL
- MIC (Candida albicans [26]): 0.4 µg/mL
- Ratio (Candida albicans [27]): 0.2
- Ratio (Nakaseomyces glabratus [28]): 0.05
- MIC (Nakaseomyces glabratus [29]): 0.1 µg/mL
- Ratio (Nakaseomyces glabratus [30]): 0.05
- Ratio [31]: 0.2
- MIC [32]: 0.1 µg/mL
- MIC [33]: 0.4 µg/mL

SMILES: CC(=O)Oc1ccccc1C(=O)O [ASPIRIN]
- Activity [34]: 54.12%
- Activity [35]: 43.25%

SMILES: O=C([O-])Cc1ccccc1Nc1c(Cl)cccc1Cl.[Na+] [DICLOFENAC SODIUM]
- Activity [36]: 58.69%

SMILES: CC(C)Cc1ccc(C(C)C(=O)O)cc1 (configuration not stated) [IBUPROFEN]
- Activity [37]: 64.43%
